Test results as given in ChEMBL document CHEMBL1124695, “Brain-specific chemical delivery systems for beta-lactam antibiotics. Synthesis and properties of some dihydropyridine and dihydroiosquinoline derivatives of benzylpenicillin” (J Med Chem, 1989).

Experiments:
[1] = Half life of compound when water is added (0.15u) in pH 7.4 phosphate buffer (0.05 M) at 37 degree C; type: ADME
How it was run: (§1)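 Chemical stability: compound added from freshly prepared 8 mM DMSO stock into 0.05 M phosphate buffer (μ = 0.15), pH 7.4, at 37 °C. Samples drawn at intervals and injected directly onto reversed-phase HPLC with UV detection. Buffer pH checked before and after. Disappearance followed first-order kinetics, giving apparent rate constants. Half-life in minutes.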

[2] = Half life of compound (0.15u) in pH 7.4 phosphate buffer (0.05 M) at 37 degree C; type: ADME; how it was run: as §1
[3] = Stability in aqueous buffer at pH 7.4; type: physicochemical; how it was run: as §1
[4] = Second order oxidation rate constant determined by using Ferricyanide; type: ADME
How it was run: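 Oxidation by ferricyanide under pseudo-first-order conditions, with Fe(CN)6^3- in large excess over the dihydro carrier and pH held constant. Pseudo-first-order rates were measured at several ferricyanide concentrations, and the second-order oxidation rate constant (Ko) was derived from them.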

[5] = Dissociation constant of the compound; type: physicochemical
Homo sapiens [6] = assay: Concentration of compound in human blood tissues after intravenous administration of 2 g dose; type: ADME, organism-based
[7] = Partition coefficient (logP); type: physicochemical; details: octanol/water
Homo sapiens [8] = assay: Concentration of compound in human brain tissues after intravenous administration of 2 g dose; type: ADME, organism-based; details: in vivo

| Structure (SMILES) | half-life [1] | half-life [2] | Ko [4] | other results |
| --- | --- | --- | --- | --- |
| C[n+]1cccc(C(=O)NCC(OC(=O)C2N3C(=O)[C@@H](NC(=O)Cc4ccccc4)[C@H]3SC2(C)C)c2ccccc2)c1.[I-] (stereo partly specified) | 4.47 h | – | – | – |
| CN1C=C(C(=O)NCCOC(=O)C2N3C(=O)[C@@H](NC(=O)Cc4ccccc4)[C@H]3SC2(C)C)c2ccccc2C1 (stereo partly specified) | – | 16.5 h | – | – |
| C[n+]1cc(C(=O)NCCOC(=O)C2N3C(=O)[C@@H](NC(=O)Cc4ccccc4)[C@H]3SC2(C)C)c2ccccc2c1.[I-] (stereo partly specified) | 6.29 h | – | – | – |
| CC1(C)S[C@@H]2[C@H](NC(=O)Cc3ccccc3)C(=O)N2C1C(=O)OCCO (stereo partly specified) | – | 7.27 h | – | k [3]: 0.0016 min⁻¹ |
| CC(CNC(=O)c1ccc[n+](C)c1)OC(=O)C1N2C(=O)[C@@H](NC(=O)Cc3ccccc3)[C@H]2SC1(C)C.[I-] (stereo partly specified) | 6.06 h | – | – | – |
| C[n+]1cccc(C(=O)OCCOC(=O)C2N3C(=O)[C@@H](NC(=O)Cc4ccccc4)[C@H]3SC2(C)C)c1.[I-] (stereo partly specified) | 0.615 h | – | – | – |
| C[n+]1cccc(C(=O)NCCOC(=O)C2N3C(=O)[C@@H](NC(=O)Cc4ccccc4)[C@H]3SC2(C)C)c1.[I-] (stereo partly specified) | 3.26 h | – | – | – |
| CN1C=CCC(C(=O)OCOC(=O)C2N3C(=O)[C@@H](NC(=O)Cc4ccccc4)[C@H]3SC2(C)C)=C1 (stereo partly specified) | 2.26 h | 1.55 h | 0.53 M⁻¹ s⁻¹ | – |
| C[n+]1cccc(C(=O)OCOC(=O)C2N3C(=O)[C@@H](NC(=O)Cc4ccccc4)[C@H]3SC2(C)C)c1.[I-] (stereo partly specified) | 0.045 h | – | – | – |
| CN1C=CCC(C(=O)NCC(OC(=O)C2N3C(=O)[C@@H](NC(=O)Cc4ccccc4)[C@H]3SC2(C)C)c2ccccc2)=C1 (stereo partly specified) | – | 0.587 h | 15.85 M⁻¹ s⁻¹ | – |
| CN1C=CCC(C(=O)NCCOC(=O)C2N3C(=O)[C@@H](NC(=O)Cc4ccccc4)[C@H]3SC2(C)C)=C1 (stereo partly specified) | 2.47 h | 0.213 h | 26.08 M⁻¹ s⁻¹ | – |
| CN1C=CCC(C(=O)OCCOC(=O)C2N3C(=O)[C@@H](NC(=O)Cc4ccccc4)[C@H]3SC2(C)C)=C1 (stereo partly specified) | 7.38 h | 1.93 h | 1.552 M⁻¹ s⁻¹ | – |
| CC(CNC(=O)C1=CN(C)C=CC1)OC(=O)C1N2C(=O)[C@@H](NC(=O)Cc3ccccc3)[C@H]2SC1(C)C (stereo partly specified) | – | 0.43 h | 11.94 M⁻¹ s⁻¹ | – |
| CC1(C)S[C@@H]2[C@H](NC(=O)Cc3ccccc3)C(=O)N2[C@H]1C(=O)O [PENICILLIN G] | – | – | – | pKa [5]: 2.6; Concentration (Homo sapiens [6]): 7500 ng/mL; logP [7]: 1.76; Concentration (Homo sapiens [8]): 320 ng/mL |
